From publication PMC2217204 (The Journal of General Physiology, 2000)
Several values for one entry are separate records, joined by “and”; a condition that tells them apart may be missing. Equal values may be shown once. Read-outs that look alike come from different tables or passages of the source. Each block holds one compound with its values, some of them ahead of it.

What was measured:
[1] = molecular target: T1, KACh channel (Rattus norvegicus, UniProt P48548+P63251); assay type: cell-based; conditions: for IC50 / K 1/2 (effect on ATP-dependent gating of KACh channel): atrial inside-out patches, 100 μM GTP and 4 mM ATP, lipid 0.1, 1, 3, 10 and 30 μM, n = 3 each; for reversal of inhibition of ATP-dependent gating: fatty acid–free albumin 50 μg/ml
T1 sequence (P63251 1-501): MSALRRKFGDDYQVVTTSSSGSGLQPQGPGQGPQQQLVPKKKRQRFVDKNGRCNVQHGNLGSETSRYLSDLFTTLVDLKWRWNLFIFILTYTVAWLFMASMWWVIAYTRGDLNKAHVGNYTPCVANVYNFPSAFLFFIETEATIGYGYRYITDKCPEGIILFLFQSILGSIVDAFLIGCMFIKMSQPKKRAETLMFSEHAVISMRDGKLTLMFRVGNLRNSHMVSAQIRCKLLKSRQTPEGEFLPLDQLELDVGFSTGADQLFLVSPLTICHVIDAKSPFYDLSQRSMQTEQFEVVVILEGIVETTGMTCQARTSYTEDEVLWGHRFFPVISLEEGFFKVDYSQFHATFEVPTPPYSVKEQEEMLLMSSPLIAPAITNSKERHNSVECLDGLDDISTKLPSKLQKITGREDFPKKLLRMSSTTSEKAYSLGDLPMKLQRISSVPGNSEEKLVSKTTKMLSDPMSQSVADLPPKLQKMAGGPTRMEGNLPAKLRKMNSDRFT
T1 sequence (P48548 1-419): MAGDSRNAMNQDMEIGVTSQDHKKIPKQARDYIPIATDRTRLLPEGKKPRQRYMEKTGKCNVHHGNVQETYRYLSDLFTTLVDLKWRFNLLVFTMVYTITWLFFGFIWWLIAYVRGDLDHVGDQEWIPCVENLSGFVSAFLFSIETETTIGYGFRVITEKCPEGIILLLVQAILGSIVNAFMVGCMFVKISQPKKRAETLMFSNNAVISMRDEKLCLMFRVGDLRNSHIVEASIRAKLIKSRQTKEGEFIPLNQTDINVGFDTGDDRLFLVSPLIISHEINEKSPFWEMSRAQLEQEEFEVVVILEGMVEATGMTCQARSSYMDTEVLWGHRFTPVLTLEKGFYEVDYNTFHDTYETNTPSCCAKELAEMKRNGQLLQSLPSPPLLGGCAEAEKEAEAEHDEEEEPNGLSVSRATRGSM

[2] = molecular target: T1, KACh channel; assay type: cell-based
Method in brief: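 Inside-out patches from cultured newborn-rat atrial cells, 10 μM ACh in pipette, −60 mV, 24–26°C. Channels were activated by 100 μM GTP in the bath, then 4 mM ATP was added, with free Mg2+ held at 0.5 mM. nPo from 1–2 min of recording. Open and closed times came from maximum-likelihood fits of idealized records to schemes with 2–3 closed and two open states, using patches with ≤4 open levels.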

[3] = tested on: K1 channel; experiment: ATP-activated background K1 channel, atrial inside-out patches; assay type: cell-based, rat; conditions: 4 mM ATP in bath, inside-out atrial patch
[4] = molecular target: T1, KACh channel; assay type: cell-based; conditions: 4 mM ATP with 100 μM GTP in pipette, 10 μM ACh, outside-out
Method in brief: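 Cultured atrial myocytes from 1-day-old rats; outside-out patches at −60 mV, 24–26°C. Pipette held […] 100 μM GTP, GTP plus 4 mM ATP, or these plus atrial cytosolic fraction (5 mg protein/ml). Symmetrical 140 mM KCl, 0.5 mM MgCl2, 5 mM EGTA, 10 mM HEPES, pH 7.2. nPo from 1–2 min of recording.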

[5] = molecular target: T1, KACh channel; conditions: cited from earlier work; for effect on KACh channel activity: physiological concentrations, ref Hong et al. 1996
[6] = molecular target: T1, KACh channel; assay type: cell-based; conditions: for τo1: 100 μM phospholipid, inside-out, n = 3
[7] = molecular target: KATP channel (Rattus norvegicus, UniProt P70673); experiment: KATP channel, inside-out patches from adult rat ventricular cells; assay type: cell-based; conditions: PIP2 applied soon after patch excision
KATP channel, sequence (P70673 whole entry): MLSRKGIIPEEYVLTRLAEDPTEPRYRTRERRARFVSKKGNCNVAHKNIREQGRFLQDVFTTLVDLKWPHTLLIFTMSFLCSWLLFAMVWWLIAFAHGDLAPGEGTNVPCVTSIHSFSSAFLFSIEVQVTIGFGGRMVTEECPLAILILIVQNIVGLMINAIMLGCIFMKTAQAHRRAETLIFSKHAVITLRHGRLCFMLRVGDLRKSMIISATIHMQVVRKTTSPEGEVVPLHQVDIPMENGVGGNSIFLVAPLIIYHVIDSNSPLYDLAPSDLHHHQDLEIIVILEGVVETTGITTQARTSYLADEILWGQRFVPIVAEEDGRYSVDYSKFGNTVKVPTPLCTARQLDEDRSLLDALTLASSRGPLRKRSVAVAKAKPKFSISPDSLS
KATP channel, sequence (Q63563 whole entry partner): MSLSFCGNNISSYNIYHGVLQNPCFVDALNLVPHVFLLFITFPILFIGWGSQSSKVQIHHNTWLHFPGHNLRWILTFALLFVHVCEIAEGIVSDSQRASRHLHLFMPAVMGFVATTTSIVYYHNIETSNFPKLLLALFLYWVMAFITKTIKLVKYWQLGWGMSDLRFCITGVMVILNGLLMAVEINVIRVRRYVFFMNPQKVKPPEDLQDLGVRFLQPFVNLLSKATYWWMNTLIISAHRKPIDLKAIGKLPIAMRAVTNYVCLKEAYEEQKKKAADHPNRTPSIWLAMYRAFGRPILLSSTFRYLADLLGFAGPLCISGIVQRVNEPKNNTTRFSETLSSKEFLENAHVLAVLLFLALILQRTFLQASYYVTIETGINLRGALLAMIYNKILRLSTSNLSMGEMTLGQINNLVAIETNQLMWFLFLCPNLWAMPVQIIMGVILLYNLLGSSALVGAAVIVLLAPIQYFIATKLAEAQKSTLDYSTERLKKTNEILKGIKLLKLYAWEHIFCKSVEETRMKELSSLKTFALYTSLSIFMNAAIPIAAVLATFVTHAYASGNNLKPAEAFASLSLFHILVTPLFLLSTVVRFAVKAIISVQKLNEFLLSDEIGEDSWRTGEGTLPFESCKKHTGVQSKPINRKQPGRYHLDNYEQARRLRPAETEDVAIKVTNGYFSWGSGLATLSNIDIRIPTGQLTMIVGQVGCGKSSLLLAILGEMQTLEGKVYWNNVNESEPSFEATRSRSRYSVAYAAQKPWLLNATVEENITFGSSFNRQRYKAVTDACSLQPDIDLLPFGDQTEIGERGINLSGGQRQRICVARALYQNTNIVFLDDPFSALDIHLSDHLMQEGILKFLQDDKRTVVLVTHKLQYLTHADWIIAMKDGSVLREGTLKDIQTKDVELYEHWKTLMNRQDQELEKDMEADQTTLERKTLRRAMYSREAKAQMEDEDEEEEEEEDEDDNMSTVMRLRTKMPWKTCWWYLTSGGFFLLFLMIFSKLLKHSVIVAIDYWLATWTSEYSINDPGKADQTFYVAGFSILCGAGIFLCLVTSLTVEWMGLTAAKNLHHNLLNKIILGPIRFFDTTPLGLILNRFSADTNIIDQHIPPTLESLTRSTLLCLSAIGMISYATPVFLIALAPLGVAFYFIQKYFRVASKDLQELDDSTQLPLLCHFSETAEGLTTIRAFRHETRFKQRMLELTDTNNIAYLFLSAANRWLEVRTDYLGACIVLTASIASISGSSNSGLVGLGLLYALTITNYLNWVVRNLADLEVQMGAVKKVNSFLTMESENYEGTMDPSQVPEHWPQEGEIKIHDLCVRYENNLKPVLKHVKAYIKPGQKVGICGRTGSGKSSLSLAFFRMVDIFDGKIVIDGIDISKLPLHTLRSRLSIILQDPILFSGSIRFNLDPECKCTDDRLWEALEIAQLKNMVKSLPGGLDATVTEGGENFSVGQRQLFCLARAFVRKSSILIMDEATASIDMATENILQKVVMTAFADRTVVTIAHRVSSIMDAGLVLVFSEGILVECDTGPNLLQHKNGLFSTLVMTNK
Method in brief: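 KATP channels that appeared on forming inside-out patches were tested with 5 μM arachidonic acid on the cytoplasmic side. In some patches channels were first allowed to run down, then briefly exposed to 3 mM ATP to reactivate them before fatty acid was applied. Recordings were at 24–26°C; 2 μM was also tested (n = 3).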

[8] = K 1/2 (effect on ATP-dependent gating of KACh channel)
[9] = read-out: K 1/2 (effect on ATP-dependent gating of KACh channel)

Compound: CCCCCCCC(=O)OCC(CO)OC(=O)CCCCCCC (stereo not drawn) [1,2-dioctanoylglycerol]
- IC50 [1, 8]: 2.8 ± 0.4 µM

Compound: CCCCCCCC/C=C\CCCCCCCC(=O)OCC(CO)OC(=O)CCCCCCC/C=C\CCCCCCCC (stereo not drawn) [1,2-dioleoylglycerol]
- IC50 [1, 8]: 21 ± 3 µM

Compound: CCCCC/C=C\C/C=C\CCCCCCCC(=O)OCC(O)CO (stereo not drawn) [1-monolinoleoylglycerol]
- IC50 [1, 8]: 8.4 ± 2.2 µM

Compound: CCCCCCCC/C=C\CCCCCCCC(=O)OCC(O)CO (stereo not drawn) [1-monooleoylglycerol]
- IC50 [1, 8]: 42 ± 6 µM

Compound: CCCCCC/C=C\CCCCCCCC(=O)OCC(O)CO (stereo not drawn) [1-monopalmitoleoylglycerol]
- IC50 [1, 8]: 52 ± 7 µM

Compound: CCCCCCCC/C=C\CCCCCCCC(=O)OCC(CO)OC(C)=O (stereo not drawn) [1-oleoyl-2-acetylglycerol]
- IC50 [1, 8]: 22 ± 3 µM

Compound: CCCCC/C=C\C/C=C\C/C=C\C/C=C\CCCC(=O)O[C@@H](CO)COC(=O)CCCCCCCCCCCCCCCCC [1-stearoyl-2-arachidonoyl-sn-glycerol]
- K 1/2 (effect on ATP-dependent gating of KACh channel) [1]: No effect

Compound: CCCCC/C=C\C/C=C\CCCCCCCC(=O)O[C@@H](CO)COC(=O)CCCCCCCCCCCCCCCCC [1-stearoyl-2-linoleoyl-sn-glycerol]
- K 1/2 (effect on ATP-dependent gating of KACh channel) [1]: No effect

Compound: CCCCCCCC/C=C\CCCCCCCC(=O)OC(CO)CO [2-monooleoylglycerol]
- IC50 [1, 8]: 48 ± 8 µM

Compound: Nc1ncnc2c1ncn2[C@@H]1O[C@H](COP(=O)(O)OP(=O)(O)OP(=O)(O)O)[C@@H](O)[C@H]1O [ATP]
- increase in nPo ([2]; 4 mM ATP added to GTP, inside-out patches): approximately fivefold increase
- mean closed time of long closings (C1) ([2]; 4 mM ATP, inside-out patches): 62 ms
- Hill coefficient of [ATP]–nPo relationship ([2]; n = 3): 1.9 ± 0.2
- activation of K1 channel [3]: quickly activated
- channel activity (nPo) with ATP versus without [4]: approximately fivefold higher

Compound: CCCCC/C=C\C/C=C\C/C=C\C/C=C\CCCC(=O)OC [Arachidonic acid methyl ester]
- IC50 [1, 9]: 12 ± 3 µM

Compound: [Ca+2] [Ca^2+]
- effect on open time constant of the KACh channel ([5]; at concentrations above 30 μM, ref Kim 1991): decreased
- effect on KACh channel activity [5]: no significant effect

Compound: CCCCCCCCCCCCCC(=O)O[C@@H]1[C@@H](C)[C@@]2(O)[C@@H](C=C(CO)C[C@]3(O)C(=O)C(C)=C[C@@H]23)[C@@H]2C(C)(C)[C@]12OC(C)=O [Phorbol myristate acetate]
- K 1/2 (effect on ATP-dependent gating of KACh channel) [1]: No effect

Compound: Nc1nc2c(ncn2[C@@H]2O[C@@H]3COP(=O)(O)O[C@H]3[C@H]2O)c(=O)[nH]1 [cGMP]
- effect on KACh channel activity [5]: no significant effect

Compound: O=P(O)(O)O[C@@H]1[C@H](O)[C@H](O)[C@@H](OP(=O)(O)O)[C@H](OP(=O)(O)O)[C@H]1O [inositol trisphosphate]
- effect on KACh channel activity [5]: no significant effect

Compound: Phosphatidylserine
- K 1/2 (effect on ATP-dependent gating of KACh channel) [1]: No effect

Compound: phosphatidylcholine
- τo1 [6]: 2.5 ± 0.6 ms

Now from value to compound, other results behind:

- IC50 [1, 9]: 44 ± 7 µM
Compound: CCCCC/C=C\C/C=C\C/C=C\C/C=C\CCCCO [Arachidonyl alcohol]

- K 1/2 (effect on ATP-dependent gating of KACh channel) [1]: No effect
Compound: CCCCCCCC(=O)O [Caprylic acid (8:0), Caprylic acid]

- K 1/2 (effect on ATP-dependent gating of KACh channel) [1]: No effect
Compound: CCCCCCCCCCCCCC=CC(O)C(CO)NC(C)=O (stereo not drawn) [Ceramide (C-2)]

- IC50 [1, 8]: 1.4 ± 0.2 µM
Compound: CC/C=C\C/C=C\C/C=C\C/C=C\C/C=C\C/C=C\CCC(=O)O [Docosahexaenoic acid [22:6 (n-3)], Docosahexaenoic acid]

- IC50 [1, 8]: 5.6 ± 2.2 µM
Compound: CC/C=C\C/C=C\C/C=C\C/C=C\C/C=C\CCCC(=O)O [Eicosapentaenoic acid [20:5 (n-3)], Eicosapentaenoic acid]

- IC50 [1, 8]: 21.6 ± 4.8 µM
Compound: CCCCCCCC/C=C/CCCCCCCC(=O)O [Elaidic acid [t-18:1 (n-9)], Elaidic acid]

- K 1/2 (effect on ATP-dependent gating of KACh channel) [1]: No effect
Compound: OCC(O)CO [Glycerol]

- K 1/2 (effect on ATP-dependent gating of KACh channel) [1]: No effect
Compound: O=P(O)(O)OCC(O)CO (stereo not drawn) [Glycerophosphate]

- K 1/2 (effect on ATP-dependent gating of KACh channel) [1]: No effect
Compound: CCCCC/C=C\C\C=C/C=C/C=C/[C@@H](SC[C@H](NC(=O)CC[C@H](N)C(=O)O)C(=O)NCC(=O)O)[C@@H](O)CCCC(=O)O [Leukotriene C4]

- IC50 [1, 9]: 3.2 ± 0.6 µM
Compound: CCCCC/C=C/C/C=C/CCCCCCCC(=O)O [Linoelaidic acid [t,t-18:2 (n-6)], Linoelaidic acid]

- IC50 [1, 9]: 12.5 ± 2.1 µM
Compound: CCCCCCCC/C=C\CCCCCCCCCCCCCC(=O)O [Nervonic acid [24:1 (n-9)], Nervonic acid]

- inhibition of ATP-dependent gating, extracellular application ([1]; 5 μM in the pipette solution (extracellular), after 5 min, n = 4 each): did not inhibit
- Hill coefficient of inhibition ([1]; ATP-modified KACh channels, inside-out): ~2
- IC50 [1, 8]: 1.5 ± 0.2 µM
- inhibition at 50 µM ([1]; read-out: partial inhibition of ATP-dependent gating, extracellular application): 65 ± 6%
- effect on PIP2-dependent gating of KACh channel ([6]; 2 μM fatty acid applied with 30 μM PIP2): inhibited
Compound: CCCCCCCC/C=C\CCCCCCCC(=O)O [Oleic acid [18:1 (n-9)], Oleic acid]
- inhibitory potency after incubation ([1]; room temperature or 37°C for 30 min): reduced their inhibitory potency significantly

- K 1/2 (effect on ATP-dependent gating of KACh channel) [1]: No effect
Compound: CCCCCCCCCCCCCCCC(=O)O [Palmitic acid (16:0), Palmitic acid]

- IC50 [1, 8]: 10.5 ± 2.4 µM
Compound: CCCCCC/C=C\CCCCCCCC(=O)O [Palmitoleic acid [16:1 (n-7)], Palmitoleic acid]

- K 1/2 (effect on ATP-dependent gating of KACh channel) [1]: No effect
Compound: CCCCC[C@H](O)/C=C/[C@H]1[C@H](O)CC(=O)[C@@H]1CCCCCCC(=O)O [Prostaglandin E1]

- K 1/2 (effect on ATP-dependent gating of KACh channel) [1]: No effect
Compound: NCCCCNCCCN [Spermidine]

- K 1/2 (effect on ATP-dependent gating of KACh channel) [1]: No effect
Compound: NCCCNCCCCNCCCN [Spermine]

- K 1/2 (effect on ATP-dependent gating of KACh channel) [1]: No effect
Compound: CCCCCCCCCCCCC/C=C/[C@@H](O)[C@@H](N)CO [Sphingosine (D-form), Sphingosine]

- K 1/2 (effect on ATP-dependent gating of KACh channel) [1]: No effect
Compound: CCCCCCCCCCCCCCCCCC(=O)O [Stearic acid (18:0), Stearic acid]

- IC50 [1, 9]: 6.2 ± 0.8 µM
Compound: CC/C=C\C/C=C\C/C=C\CCCCCCCC(=O)O [α-linolenic acid [18:3 (n-3)], α-linolenic acid]

- K 1/2 (effect on ATP-dependent gating of KACh channel) [1]: No effect
Compound: Lysophosphatidylethanolamine

- reversal of inhibition of ATP-dependent gating [1]: almost complete reversal
- reversal of inhibition of ATP-dependent gating ([1]; listed as fatty acid-free albumin): completely remove
Compound: albumin: fatty acid–free bovine serum albumin

- τo1 [6]: 2.8 ± 0.5 ms
Compound: phosphatidylethanolamine

- open time constant of second open state ([6]; 30 μM PIP2 after GTPγS (100 μM) activation): 2.6 ± 0.3 ms and 2.6 ms
- increase in channel activity ([6]; 30 μM PIP2 after GTPγS activation): approximately twofold increase
- effect on rundown of KATP channels [7]: prevented rundown
Compound: phosphatidylinositol-4,5-bisphosphate [PIP2]
